Screens as filed in PubChem BioAssay.
core dimer inh: inhibitors of HCV core protein dimerization, primary screen, biochemical, TR-FRET, high-throughput | TR-FRET GST/Flag-core106 dimerization, 1536-well | inhibition, % at 5 µM | hit rate 0.33% among 300,000 | AID 1899, 2009;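 active = inhibition above the mean of all tested compounds plus 3 SD, set per screening campaign, cut at about 45% in these data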
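Assay system: Tagged HCV core106 pair (GST and Flag) | Buffer or medium: KF-containing HEPES buffer, pH 7.45, DTT, CHAPS, BSA | Also added: Eu donor and XL665 acceptor anti-tag antibodies | Dosing: One concentration, 5 µM, in 0.5% DMSO | Timing: 4 h at 22.5 °C | Technique: TR-FRET 671 and 617 nm emission | Repeats: Singlicate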
HSF1 inh: HSF1 inhibitors in luciferase reporter cells, primary screen, cell-based, NIH3T3, luminescence; NIH3T3-HGL HSE-luciferase, MG132-induced, luminescence 8 h; stronger effect = lower value; activity change, negative = inhibition, % at 7.5 µM (by protocol); hit rate 0.77% among 300,000;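 active = more than half of replicate wells show activity change below -50%, luminescence cut by over half; inconclusive = some wells, but at most half, below -50%; inactive = no replicate well below -50%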;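 also: luciferase reports HSF-1 transcriptional activity via heat shock element; 0% = median of DMSO wells and -100% = zero luminescence signal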
ALR inh: inhibitors of human ALR sulfhydryl oxidase, primary screen, biochemical, H2O2 detection, HRP-luminol luminescence, single point | inhibition, % (no concentration beside the values) | hit rate 3.8% among 290,000 | purified ALR, DTT oxidation | AID 485317, 2010;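 active = mean replicate inhibition above about 79%, with every replicate also reaching it, limit read from the data; inconclusive = only one of the two criteria met; inactive = mean below limit and not every replicate reaching it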
Target sequence (P55789 whole entry, looked up): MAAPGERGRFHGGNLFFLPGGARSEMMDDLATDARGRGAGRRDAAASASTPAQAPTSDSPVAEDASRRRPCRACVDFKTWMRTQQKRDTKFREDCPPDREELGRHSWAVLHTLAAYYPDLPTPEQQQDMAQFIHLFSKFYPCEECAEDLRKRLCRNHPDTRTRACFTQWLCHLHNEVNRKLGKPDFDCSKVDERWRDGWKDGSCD
HSF-1 act: HSF-1 activators, primary screen, NIH3T3-HGL cells, MG132 stress, luminescence, single point; NIH3T3-HGL HSF-1 luciferase reporter, 8 h; 100% = twice DMSO control signal; activation, % at 9 µM; hit rate 1.7% among 300,000; AID 504408, 2011;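 active = mean replicate activation of at least 50% with a set share of replicates each reaching 50%; inconclusive = only one of those two conditions met; inactive = mean below 50% and too few replicates reaching it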;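 also: 0% = median of the neutral control wells and 100% = twice that signal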
AI-2 QS modul: Vibrio harveyi AI-2 quorum sensing modulators, primary screen, JMH597 strain, luminescence/OD600 ratio; hit rate 0.4% among 300,000; activity change, % at 7.5 µM; AID 2094, 2009; Vibrio harveyi JMH597 AI-2 luminescence/OD600 ratio, 9 h; stronger effect = lower value; strain lacks LuxN and CqsS sensors; 0 = neutral-control median; in the data active = activity change below about -75%, passing the limit was not always enough; inconclusive = no clear call, values can overlap the other calls;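 also: luminescence divided by OD600 gain over 9 h not by final OD600 alone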
PHOSPHO1 inh: PubChem AID 1565. Phosphoethanolamine/phosphocholine phosphatase (Homo sapiens), Q8TCT1. recombinant PHOSPHO1, absorbance phosphatase assay. inhibition, % at 13.3 µM. hit rate 1.1% among 290,000; in the data active = inhibition above about 60%
Target sequence (Q8TCT1 whole entry, looked up): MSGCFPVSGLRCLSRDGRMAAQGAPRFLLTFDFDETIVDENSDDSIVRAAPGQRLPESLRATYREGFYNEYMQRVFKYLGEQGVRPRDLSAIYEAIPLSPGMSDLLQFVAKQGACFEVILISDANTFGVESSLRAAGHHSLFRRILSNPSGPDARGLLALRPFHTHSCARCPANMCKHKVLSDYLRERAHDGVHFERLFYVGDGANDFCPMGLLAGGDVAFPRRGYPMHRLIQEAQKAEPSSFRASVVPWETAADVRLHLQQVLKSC
* marks the source's active call; other numbers are inactive results; ? = inconclusive; . = not tested or not shown. Rows were chosen to be rich in hits. Some 6.8% of all compounds tested hit in one or more screens of this group.

SMILES	core dimer inh	HSF1 inh	ALR inh	HSF-1 act	AI-2 QS modul	PHOSPHO1 inh
CCCCOc1ncnc2c1[nH]c1ccc(OC)cc12	-2.3	17.9	-15.7	26.6	14.9	12.8
COc1cccc(N=Nc2ccc(O)c3ncccc23)c1	-10.6	52.6	-18.4	90.2*	33.1	26.5
CCOCCCNC(=O)/C(C#N)=C/c1ccc([N+](=O)[O-])o1	-4.0	39.3	-116.0	45.2	-83.4*	16.8
CCc1nn(C(CC)C(=O)NCc2cccc(OC)c2OC)c(=O)c2cc3occc3n12 (stereo not drawn)	5.9	20.1	2.2	66.8*	10.8	7.9
CC(=O)c1cc(NC(=O)c2ccc(C)cc2)c(=O)oc1C	5.1	36.9	44.8	43.0	35.1	24.4
COc1ccc(CCN2C(=O)NC(NS(=O)(=O)c3ccc(NC(C)=O)cc3)(C(F)(F)F)C2=O)cc1OC (stereo not drawn)	-0.4	-9.7	-7.5	-0.2	9.5	64.3*
Cc1cc(C)c(S(=O)(=O)N2CCN(C(=O)CN3C(=O)NC4(CCCC4)C3=O)CC2)c(C)c1	0.8	-7.6	-7.1	-7.1	11.8	7.7
O=C(NCCNC(=O)c1ccccn1)c1ccc(Cl)cc1	8.6	7.7	1.8	0.8	9.4	20.0
Cc1cc(-c2n[nH]c(=S)n2/N=C/c2ccc(Cl)c([N+](=O)[O-])c2)n[nH]1	8.3	3.8	96.6*	-10.6	22.7	31.4
COc1ccc(-c2ccc3c(N)c(C(=O)c4ccc(OC)c(OC)c4)sc3n2)cc1	18.3	-1.1	-4.4	-10.6	12.4	63.0*
Cc1c(Br)c([N+](=O)[O-])nn1CC(=O)Nc1ccc(C(N)=O)cc1	-1.7	1.4	-5.7	8.0	5.7	49.8
COCC(C)N=C1NN=C(c2ccc(NC(C)=O)cc2)CS1 (stereo not drawn)	-5.7	-6.9	98.5*	-18.3	25.7	-83.0
Cc1ccc(C(C)NC(=O)c2cc3cc(Br)ccc3oc2=N)cc1 (stereo not drawn)	-3.7	2.9	-2.4	2.5	12.6	23.3
Clc1ccc2c(c1)[C@H]1OCC[C@H]1[C@@H](c1ccco1)N2	-2.9	30.2	60.5	69.8*	33.8	0.1
CCN(CC)C(=O)C(=O)N/N=C/c1ccc(F)cc1	-5.7	-2.3	-5.6	4.2	0.1	8.9
N#CC(c1nc2ccccc2nc1N1CCCC1)S(=O)(=O)c1ccccc1 (stereo not drawn)	7.5	-0.1	-0.1	-1.2	27.7	33.1
Cc1c(NS(=O)(=O)c2cc(NC(=O)CCN3CCCC(C)C3)ccc2Cl)c(=O)n(-c2ccccc2)n1C (stereo not drawn)	-0.9	-8.8	-8.8	4.0	-10.5	35.8
COC(=O)c1ccc(S(=O)(=O)NNC(=O)c2ccc(S(=O)(=O)N3CCCCC3)cc2)cc1	-4.3	-4.0	44.7	-3.8	19.7	5.6
CC1CC(CC(=O)Nc2nc(-c3ccccc3)cs2)C(=O)O1 (stereo not drawn)	6.1	2.8	-4.0	10.7	18.8	57.0
Cc1ccc(O)c(NC(=O)c2onc(C)c2Cl)c1	-13.3	97.6	14.5	154.9*	1.4	-20.1
O=C1C(Cl)=C(Nc2ccc(O)cc2)C(=O)c2ccccc21	-26.1	10.8	33.1	15.1	15.6	1.5
CCOc1ccc(-c2nc(CSc3nncs3)cs2)cc1OC	4.8	-3.2	94.4*	-8.4	15.8	2.8
CCOC(=O)CSc1ccc2nnc(-c3ccncc3)n2n1	0.4	23.8	-1.6	54.8*	14.5	17.0
Cc1ccc(Nc2nc(-c3ccccc3)c(CC(=O)O)s2)cc1	3.0	36.0	-0.3	63.4*	14.7	10.8
COc1ccc(Cl)cc1S(=O)(=O)N1CCN(C(=O)c2n[nH]c(=O)c3ccccc23)CC1	.	.	-1.8	.	.	.
SMILES	core dimer inh	HSF1 inh	ALR inh	HSF-1 act	AI-2 QS modul	PHOSPHO1 inh
CNC(=O)NC(=O)COC(=O)c1ccc(-n2c(C)ccc2C)cc1	4.2	-47.0	-11.8	-59.6	9.2	0.8
O=c1nc(/C=C/c2ccc(O)c(O)c2)oc2ccccc12	.	18.8	.	27.8	9.8	20.0
CC1(C)CC(=O)C(Sc2nnc(-c3ccc(O)cc3)n2CC2CCCO2)C(=O)C1 (stereo not drawn)	-1.1	4.9	-1.0	8.2	3.1	85.4*
CC(=O)c1cccc(OCc2cc(C(=O)N3C[C@@H](C)O[C@@H](C)C3)no2)c1	8.4	14.8	-11.0	15.2	16.1	30.2
CC(=O)Nc1ccc(N=Nc2ccccc2)cc1	0.2	22.3	1.1	59.7*	18.7	0.7
O=C1NC(=O)C2(CCCc3ccccc32)N1 (stereo not drawn)	-3.8	-3.1	-8.0	-16.4	11.3	36.0
CC(=O)Oc1cc(O)c2c(c1)OC(c1ccc(OC(C)=O)c(OC(C)=O)c1)C(OC(C)=O)C2=O (stereo not drawn)	2.2	-1.4	89.2*	7.0	2.0	36.0
Cc1cc(=O)oc(C)c1C(=O)NC1CCCCCCC1	3.4	1.3	-4.4	-4.9	-7.5	7.3
COC(=O)c1cc(NCc2ccccc2F)ccc1N1CCOCC1	-2.7	-6.9	99.0*	15.6	26.2	15.6
O=c1cc(CN2CCN(c3ccccc3)CC2)nc2scc(-c3ccccc3)n12	46.3*	-3.9	-14.5	-15.9	15.9	-10.6
O=C(CCn1cnnn1)Nc1ccc(F)cc1	-0.7	0.9	0.3	-16.4	8.6	-114.7
COc1ccccc1N1CCN(CCN(C(=O)C2CCCCC2)c2ccccn2)CC1	4.8	7.4	97.1*	-5.7	12.2	.
CC(C)C(C(=O)NCC1CCCO1)N(C(=O)CNS(=O)(=O)c1ccccc1)c1ccc(F)cc1 (stereo not drawn)	-1.0	3.9	9.2	12.3	12.3	-21.7
O=C(Nc1ccc(Nc2ccccc2)cc1)C1CC1	-6.9	0.6	99.7*	28.0	-64.4	26.8
Nc1nc(-c2ccccc2)nc2sc3c(c12)CCCC3	-2.8	39.4	.	84.6*	1.9	5.9
S=c1[nH]nc(Nc2cccc(Cl)c2)s1	-2.3	-2.3	98.9*	2.0	-19.7	79.5*
COc1ccc(-c2noc(CN3CCN(c4ccccc4F)CC3)n2)cc1OC	5.7	-6.8	99.7*	7.9	47.5	-22.1
O=C(c1ccc(Cl)cc1)C1C2C(=O)N(c3ccccc3)C(=O)C2C2CCCN21 (stereo not drawn)	.	17.7	.	3.6	1.0	83.6*
CCOC(=O)N1CCC(NS(=O)(=O)c2ccc(C#N)cc2)CC1	1.9	6.2	-2.3	-2.2	22.9	3.1
CC(=O)NS(=O)(=O)c1ccc(NC(=O)CC(C)c2ccccc2)cc1 (stereo not drawn)	-8.7	-11.0	-0.5	-5.2	20.4	29.9
